Measured values reported in article PMC6069912 (ESMO Open, 2018).
*1 amine or outer side, *2 acyl side, *3 side chain or, on linkers, in order; H or OH if unused. Where a SMILES comes first, the peptide text is derived from it. Side-chain parts run from the residue outwards. [ ]: non-standard residue; d: D form. The star is where a group is joined. Ethylenediamine = C(CN[*:2])N[*:1]; Hyp = O=C(O)[C@@H]1C[C@@H](O)CN1; Phg = N[C@H](C(=O)O)c1ccccc1; CO = O=C([*:1])[*:2]; Bn = c1ccc(C*)cc1

Tests used:
Format in all cases: in vivo, human
[1] = Pharmacokinetics of pasireotide SC in patients, non-compartmental analysis
Summary of the method: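 Patients received the test compound SC at 300–1200 µg tid during the dose-escalation phase. […] was sampled on days 1 and 8 of each of the four dose-escalation cycles and monthly during follow-up. Non-compartmental analysis gave Cmax and Cmin on days 1 and 8 of each cycle, and AUC0–2h at steady state.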

[2] = test system: IGF-1, IGF-2, IGFBP2, IGFBP3, S100B, MIA; test: Serum secretion and melanoma response biomarkers over time; conditions: patients
Summary of the method: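 Serum S100B, MIA, IGF-1, IGF-2, IGFBP2 and IGFBP3 were followed over time in patients receiving the test compound SC tid (300–1200 µg escalation, optionally followed by 80 mg long-acting IM every 28 days). Results were summarised descriptively.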

[3] = test system: Ki-67; test: Ki-67 staining of tumour samples before and during pasireotide; conditions: assessed before and during treatment in four patients
[4] = test system: patient with BRAF-WT and NRAS-WT stage IVc cutaneous melanoma; test: Individual patient response summary: ascites and weight; conditions: patient number 4, after readministration of pasireotide
[5] = test system: BRAF-WT and NRAS-WT metastatic melanoma; test: Antitumour activity: tumour response by RECIST 1.0; conditions: n=10, two patients, 95% CI 2.5 to 55.6; by CT or MRI and 18-FDG-PET
Summary of the method: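 Patients with measurable RECIST 1.0 disease and ≥1 lesion suitable for 18-FDG-PET SUV measurement received the test compound SC at 300, 600, 900 and 1200 µg tid by intrapatient escalation for ≤8 weeks, optionally followed by 80 mg long-acting IM every 28 days. Investigators assessed response by RECIST 1.0 on CT/MRI on days 57, 113 and 169 and at end of treatment, and by adapted EORTC criteria on 18-FDG-PET on days 29 and 57. Efficacy set: ≥1 dose; 95% CI.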

[6] = test system: patients with BRAF-WT and NRAS-WT metastatic melanoma; test: Phase I safety: adverse events
Summary of the method: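 Open-label intrapatient escalation of the test compound SC at 300, 600, 900 and 1200 µg tid over an 8-week dose-escalation phase. At each visit, monitoring covered laboratory tests, ECG, vital signs, physical examination and gall bladder ultrasound, with AEs recorded in the eCRF. AEs of any relationship were tabulated by preferred term and by the dose level at which they started. Safety set: ≥1 dose plus ≥1 post-baseline safety assessment.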

[7] = dose-escalation phase, AEs started at 300 µg tid SC, safety set n=10
[8] = dose-escalation phase, AEs started at 600 µg tid SC, safety set n=10
[9] = dose-escalation phase, AEs started at 900 µg tid SC, safety set n=10
[10] = dose-escalation phase, AEs started at 1200 µg tid SC, safety set n=10
[11] = dose-escalation phase, all patients (all dose levels), safety set n=10
[12] = overall (dose-escalation phase+follow-up phase), all patients, safety set n=10

For `NCCCC[C@@H]1NC(=O)[C@@H](Cc2c[nH]c3ccccc23)NC(=O)[C@H](c2ccccc2)NC(=O)[C@@H]2C[C@@H](OC(=O)NCCN)CN2C(=O)[C@H](Cc2ccccc2)NC(=O)[C@H](Cc2ccc(OCc3ccccc3)cc2)NC1=O` [pasireotide] (cyclo([Hyp]([CO-Ethylenediamine])[Phg][dW]KY(Bn)F)), the “Accumulation ratio of AUC0–2h” value ([1]; 300 µg three times a day SC, patients) was 147%, the “AUC0–2h, Cmax and Cmin versus dose” value ([1]; mean plasma concentration versus time profiles on day 8, 300-1200 µg tid SC) was “increased with the increasing dose” and the “Serum level of IGF-1 during treatment” value ([2]; over time) was “decrease”. The “Serum level of IGF-2 during treatment” value ([2]; over time) was “decrease”, the “Serum level of MIA during treatment” value ([2]; over time) was “decrease” and the “Serum level of S100B during treatment” value ([2]; over time) was “decrease”. For the same compound, the “IGFBP2 serum levels with time” value ([2]; serum) was “increase”, the “IGFBP3 levels with time” value ([2]; serum) was “decrease” and the “Tumour samples with decreases in Ki-67 staining following treatment” value [3] was “Three of the four”. For the same compound, the Improvement in ascites [4] was “from grade 2 to grade 1”, the Reduction in weight ([4]; ascites) was “from 85 kg to 63 kg” and the “Best overall DCR (stable disease or better)” value [5] was 20%. For the same compound, the “Tolerability in patients with BRAF-WT and NRAS-WT melanoma” value ([6]; authors' overall conclusion) was “safe and well tolerated”, the “Chills, AE regardless of study drug relationship” value (from here on “Chills, AE regardless”) [6, 7] was 0 n (%) and the “Diarrhoea, AE regardless of study drug relationship” value (“Diarrhoea, AE regardless” below) [6, 7] was 4 (40) n (%). The “Fatigue, AE regardless of study drug relationship” value (from here on “Fatigue, AE regardless”) [6, 7] was 2 (20) n (%), the “Hyperglycaemia, AE regardless of study drug relationship” value (“Hyperglycaemia, AE regardless” for short) [6, 7] was 2 (20) n (%) and the “Hypophosphatemia, AE regardless of study drug relationship” value (“Hypophosphatemia, AE regardless” below) [6, 7] was 1 (10) n (%). The “Nausea, AE regardless of study drug relationship” value (“Nausea, AE regardless” for short) [6, 7] was 3 (30) n (%), the “Tumour pain, AE regardless of study drug relationship” value (“Tumour pain, AE regardless” below) [6, 7] was 2 (20) n (%) and the “Chills, AE regardless” value [6, 8] was 1 (10) n (%). For the same compound, the “Diarrhoea, AE regardless” value [6, 8] was 1 (10) n (%), the “Fatigue, AE regardless” value [6, 8] was 0 n (%) and the “Hyperglycaemia, AE regardless” value [6, 8] was 0 n (%). The “Hypophosphatemia, AE regardless” value [6, 8] was 1 (10) n (%), the “Nausea, AE regardless” value [6, 8] was 2 (20) n (%) and the “Tumour pain, AE regardless” value [6, 8] was 0 n (%). For the same compound, the “Chills, AE regardless” value [6, 9] was 1 (10) n (%), the “Diarrhoea, AE regardless” value [6, 9] was 0 n (%) and the “Fatigue, AE regardless” value [6, 9] was 0 n (%). The “Hyperglycaemia, AE regardless” value [6, 9] was 0 n (%), the “Hypophosphatemia, AE regardless” value [6, 9] was 1 (10) n (%) and the “Nausea, AE regardless” value [6, 9] was 1 (10) n (%). The “Tumour pain, AE regardless” value [6, 9] was 0 n (%), the “Chills, AE regardless” value [6, 10] was 0 n (%) and the “Diarrhoea, AE regardless” value [6, 10] was 0 n (%). For the same compound, the “Fatigue, AE regardless” value [6, 10] was 0 n (%), the “Hyperglycaemia, AE regardless” value [6, 10] was 0 n (%) and the “Hypophosphatemia, AE regardless” value [6, 10] was 0 n (%). The “Nausea, AE regardless” value [6, 10] was 0 n (%), the “Tumour pain, AE regardless” value [6, 10] was 0 n (%) and the “Chills, AE regardless” value [6, 11] was 2 (20) n (%). For the same compound, the “Diarrhoea, AE regardless” value [6, 11] was 5 (50) n (%), the “Fatigue, AE regardless” value [6, 11] was 2 (20) n (%) and the “Hyperglycaemia, AE regardless” value [6, 11] was 2 (20) n (%). For the same compound, the “Hypophosphatemia, AE regardless” value [6, 11] was 2 (20) n (%), the “Nausea, AE regardless” value [6, 11] was 5 (50) n (%) and the “Tumour pain, AE regardless” value [6, 11] was 2 (20) n (%). For the same compound, the “Incidence of chills (most commonly reported AEs)” value ([6]; dose-escalation phase, n=10) was 20%, the “Incidence of diarrhoea (most commonly reported AEs)” value ([6]; dose-escalation phase, n=10) was 50% and the “Incidence of fatigue (most commonly reported AEs)” value ([6]; dose-escalation phase, n=10) was 20%. For the same compound, the “Incidence of hyperglycaemia (most commonly reported AEs)” value ([6]; dose-escalation phase, n=10) was 20%, the “Incidence of hypophosphatemia (most commonly reported AEs)” value ([6]; dose-escalation phase, n=10) was 20% and the “Incidence of nausea (most commonly reported AEs)” value ([6]; dose-escalation phase, n=10) was 50%. The “Incidence of tumour pain (most commonly reported AEs)” value ([6]; dose-escalation phase, n=10) was 20%, the “Study drug-related AE: diarrhoea” value ([6]; dose-escalation phase, n=10) was 50% and the “Study drug-related AE: fatigue” value ([6]; dose-escalation phase, n=10) was 20%. For the same compound, the “Study drug-related AE: hyperglycaemia” value ([6]; dose-escalation phase, n=10) was 20%, the “Study drug-related AE: nausea” value ([6]; dose-escalation phase, n=10) was 50% and the “Chills, AE regardless” value [6, 12] was 2 (20) n (%). For the same compound, the “Diarrhoea, AE regardless” value [6, 12] was 5 (50) n (%), the “Fatigue, AE regardless” value [6, 12] was 3 (30) n (%) and the “Hyperglycaemia, AE regardless” value [6, 12] was 3 (30) n (%). For the same compound, the “Hypophosphatemia, AE regardless” value [6, 12] was 3 (30) n (%), the “Nausea, AE regardless” value [6, 12] was 5 (50) n (%) and the “Tumour pain, AE regardless” value [6, 12] was 2 (20) n (%). For the same compound, the “Weight decreased, AE regardless of study drug relationship” value [6, 12] was 2 (20) n (%), the “Incidence of chills (most commonly reported AEs)” value ([6]; overall safety, n=10) was 20% and the “Incidence of decreased weight (most commonly reported AEs)” value ([6]; overall safety, n=10) was 20%. The “Incidence of diarrhoea (most commonly reported AEs)” value ([6]; overall safety, n=10) was 50%, the “Incidence of fatigue (most commonly reported AEs)” value ([6]; overall safety, n=10) was 30% and the “Incidence of hyperglycaemia (most commonly reported AEs)” value ([6]; overall safety, n=10) was 30%. For the same compound, the “Incidence of hypophosphatemia (most commonly reported AEs)” value ([6]; overall safety, n=10) was 30%, the “Incidence of nausea (most commonly reported AEs)” value ([6]; overall safety, n=10) was 50% and the “Incidence of tumour pain (most commonly reported AEs)” value ([6]; overall safety, n=10) was 20%. For the same compound, the “Study drug-related AE: diarrhoea” value ([6]; overall safety, n=10) was 50%, the “Study drug-related AE: fatigue” value ([6]; overall safety, n=10) was 20% and the “Study drug-related AE: hyperglycaemia” value ([6]; overall safety, n=10) was 30%. For the same compound, the “Study drug-related AE: hypophosphatemia” value ([6]; overall safety, n=10) was 20%, the “Study drug-related AE: nausea” value ([6]; overall safety, n=10) was 50% and the “Study drug-related AE: weight decrease” value ([6]; overall safety, n=10) was 20%. The “Study drug-related AEs, patients with any” value ([6]; overall safety, n=10) was 80% and the “Grade 3 or 4 drug-related AEs” value ([6]; overall safety, diarrhoea and nausea in one patient, hypophosphatemia in one patient, n=10) was 20%.
